The list is not random: actives were taken first. Their share in the collection is about 3.3%.
Arr AP2 block: inhibitors of human beta-arrestin and AP2 interaction. actives 0.31% (n = 340,000). inhibition, % at 10 µM. FITC-arrestin peptide / GST-AP2 beads, flow cytometry; AP2 beta2 appendage carries R879A mutation. AID 504490;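 active means inhibition above a set limit, near 3 SD of compounds lacking own fluorescence, cut at about 54% in these data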;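 further: plate controls were DMSO wells for no effect and 5 µM unlabelled arrestin peptide for full effect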
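System: GST-AP2 R879A bound to glutathione beads, E. coli-expressed. Also added: 50 nM FITC-arrestin peptide. Schedule: compound with beads 12 min RT, then probe 1 h RT. Signal: bead flow cytometry, FITC channel. Read-out basis: percent response.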
M18AAP inhibitor: PfM18AAP enzyme inhibition | recombinant PfM18AAP, H-Glu-NHMec fluorogenic cleavage | inhibition, % at 7.35 µM | actives 1.2% (n = 290,000) | AID 1822;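 active means inhibition above the campaign mean inhibition over all tested compounds plus 3 SD, cut at about 28% in these data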;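 further: 0% = plate median of test compound wells and 100% = 2 mM ZnCl2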
Lipid droplet: hepatic lipid droplet formation modulation. actives 0.4% (n = 240,000). inhibition, % at 6.5 µM. AML12 mouse hepatocytes, oleate lipid droplets, BODIPY imaging;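 active means lipid droplet intensity inhibited by at least 50%, with more than 500 cells counted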
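Assay system: AML12 mouse liver cells | Compound dosing: One dose, 6.5 µM compound | Read-out basis: Droplet intensity reduction, % inhibition | Measured by: Fluorescence imaging, 20x objective, two fields per well | Schedule: Overnight treatment with compound plus oleate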
HGIII-sPLA2 inh: Inhibits HGIII-sPLA2 liposome hydrolysis, primary screen; Q9NZ20; QFRET BODIPY PC-A2 liposome hydrolysis, fluorescence; inhibition, % at 12.2 µM; actives 0.56% (n = 370,000); AID 743126;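 active means inhibition above mean plus 3 SD of compounds lying within the high and low control bounds, cut at about 19% in these data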;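 further: 0% = median of test compound wells and 100% = no enzyme DMSO wells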
Target sequence (Q9NZ20 whole entry, looked up): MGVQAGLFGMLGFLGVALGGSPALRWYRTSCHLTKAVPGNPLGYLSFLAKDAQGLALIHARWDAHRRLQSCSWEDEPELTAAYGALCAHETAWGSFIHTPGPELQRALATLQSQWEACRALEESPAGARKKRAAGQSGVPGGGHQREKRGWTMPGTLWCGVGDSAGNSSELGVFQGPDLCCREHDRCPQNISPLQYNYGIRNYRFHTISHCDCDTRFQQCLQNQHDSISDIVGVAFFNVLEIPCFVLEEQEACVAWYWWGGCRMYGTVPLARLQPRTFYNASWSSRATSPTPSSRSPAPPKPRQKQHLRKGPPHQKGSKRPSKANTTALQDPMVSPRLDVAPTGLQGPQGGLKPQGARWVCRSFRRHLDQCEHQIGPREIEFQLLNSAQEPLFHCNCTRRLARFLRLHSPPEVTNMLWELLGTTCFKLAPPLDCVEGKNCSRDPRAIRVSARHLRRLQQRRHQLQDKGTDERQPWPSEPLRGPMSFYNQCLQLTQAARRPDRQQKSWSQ
m5-HT2A agonist: mouse HTR2A agonism via beta-arrestin recruitment. CHO-K1 mHTR2A beta-arrestin complementation, luminescence; percent of 30 µM serotonin response. activation, % at 7.6 µM. actives 0.66% (n = 360,000). AID 624169;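 active means activation above a run cutoff, the mean activation of all tested compounds plus 3 SD, cut at about 14% in these data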;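 further: 0% = plate median of compound wells and 100% = 30 µM serotonin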
CendR NRP1 mod: alters CendR peptide binding to human NRP-1; FAM-RPARPAR peptide binding to NRP-1, fluorescence polarization; inhibition, % at 25 µM; O14786; actives 0.85% (n = 360,000);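 active means inhibition or corrected inhibition above about 18%, plus a signal ratio from 0.5 to 1.5, limit read from the data, passing the limit was not always enough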
The depositor's hits bear a star; nt = not tested or not shown.

SMILES	Arr AP2 block	M18AAP inhibitor	Lipid droplet	HGIII-sPLA2 inh	m5-HT2A agonist	CendR NRP1 mod
COC(=O)c1cccc(Cn2ccc3ccc(-c4ccc5ccn(Cc6cccc(C(=O)OC)c6)c5c4)cc32)c1	nt	nt	nt	6	nt	nt
Cn1ccnc1C(=O)c1cc(SCC(=O)NC2CC2)nc2ccccc12	11	2	2	-2	3	-7
CCN1C(=O)N(CC)C(O)(c2ccccc2)C1(O)c1ccccc1 (stereo not drawn)	32	-3	2	3	0	30*
OCC[C@@H]1C[C@H](O)[C@@H](O)[C@@]2(CCCCO2)O1	13	nt	nt	1	9	27*
CCN(CC)S(=O)(=O)c1ccc(N/N=C/c2ccc(O)cc2O)nc1	4	37*	5	-71	-3	-7
C[C@H]1CN([C@@H](C)CO)C(=O)CCCn2nncc2CO[C@@H]1CN(C)C(=O)c1ccc(N2CCN(C)CC2)cc1	nt	nt	nt	2	-1	-1
CCOC(=O)c1sc(NC(=O)OC)c(C(=O)OC)c1C	-9	0	4	4	0	-6
C[C@H](CO)N1C[C@H](C)[C@@H](CN(C)C(=O)Nc2ccc(F)cc2)Oc2cc(Br)ccc2S1(=O)=O	nt	nt	nt	-5	-6	1
NC(=O)C1CCN(C(=O)C2CCC(=O)N(CC3CCCCC3)C2)CC1 (stereo not drawn)	-15	-5	-3	2	-5	18*
Cc1cccnc1NC(=O)c1ccco1	-2	nt	nt	0	5	22*
O=C(CC1Sc2ncnn2C1=O)Nc1ccc(Cl)cc1 (stereo not drawn)	nt	30*	3	-3	nt	nt
COc1ccc(NC(=O)N(C)C[C@H]2OCc3cn(nn3)CCCC(=O)N([C@H](C)CO)C[C@@H]2C)cc1	nt	nt	nt	8	nt	nt
O=C(OCc1nnc(-c2ccc(Cl)cc2)o1)c1ccc(O)cc1	8	3	4	-26	-2	29*
O=C(c1cnn2c(C(F)(F)F)cc(-c3ccc(Br)cc3)nc12)N1CCOCC1	0	-1	nt	1	-3	-4
CC(C)Cn1c(N)c(C(=O)COC(=O)c2nccnc2N)c(=O)n(C)c1=O	19	nt	nt	1	9	12
COc1ccc2oc(C(=O)OCC(=O)N3CCC(C)CC3)c(C)c2c1	9	4	-1	0	2	13
Oc1ccc(/C=N/Nc2cc(N3CCOCC3)nc(N3CCOCC3)n2)cc1O	-6	56*	-7	-17	0	26*
CCn1c(SCC(=O)N2CCN(c3ccc(F)cc3)CC2)nc2ccccc2c1=O	4	-2	-17	8	6	29*
COc1ccc(S(=O)(=O)N2CCC(C(=O)NCc3cccnc3)CC2)cc1C	6	11	-1	-8	-4	9
O=C(Nc1ccccc1NC(=O)c1csnn1)c1csnn1	17	73*	-2	12	9	-9
CCC(Sc1nc2n[nH]c(C)c2c(=N)n1-c1cccc(Cl)c1)C(=O)NCCOC (stereo not drawn)	0	-8	nt	-12	-2	29*
O=C1C(C=NCCN2CCOCC2)=C(O)c2ccccc21	1	-1	-1	6	2	27*
Fc1cccc(Cc2c(-c3ccco3)nc3c4ccccc4ccn23)c1	nt	nt	nt	6	-10	-35
O=C(/C=C/c1ccccc1)N(c1ccccn1)C1CCCCC1	24	-10	33	0	2	-2
NCCCC[C@H]1CN=C(N)N1CCC12CC3CC(CC(C3)C1)C2	7	nt	13	-3	4	38*
SMILES	Arr AP2 block	M18AAP inhibitor	Lipid droplet	HGIII-sPLA2 inh	m5-HT2A agonist	CendR NRP1 mod
Cc1ccc(C(=O)N(C)[C@H]2C[C@H]3c4[nH]c5c(-c6cccc(C)c6)cccc5c4CCN3C[C@H]2[C@H](C)O)cc1	nt	nt	nt	-1	nt	nt
CCOC(=O)C1=CCN(S(=O)(=O)c2ccc(Br)cc2)C1c1cccc(Cl)c1 (stereo not drawn)	nt	nt	nt	-7	nt	nt
COC(=O)c1cc2c(c3c4cc(C)ccc4n(S(=O)(=O)c4ccc(C)cc4)c13)C(=O)N(Cc1ccccc1OC)C2	nt	nt	nt	14	nt	nt
C/C(=N\N=c1/sc2ccccc2n1C)c1ccccn1	4	5	4	1	-2	26*
O=S(=O)(NCC(c1ccc2c(c1)OCO2)N1CCOCC1)c1ccc(Cl)cc1 (stereo not drawn)	-5	nt	nt	-2	-2	-5
CN(C)c1cccc2c(S(=O)(=O)NC(=O)[C@H]3O[C@@H](n4cnc5c(N)ncnc54)[C@H](O)[C@@H]3O)cccc12	nt	nt	nt	-4	-4	25*
O=C(Nc1cccc([N+](=O)[O-])c1)OCc1ccc2c(c1)OCO2	nt	nt	nt	-11	nt	nt
O=c1c(O)cccc2cc(O)c(O)c(O)c12	39	48*	-4	-9	5	21
Cn1c(N)c(C(=O)COC(=O)CNC(=O)c2ccccc2)c(=O)n(C)c1=O	-9	nt	nt	-5	7	-6
O=C(NCCCO)c1ccc2nc(-c3ccco3)c(-c3ccco3)nc2c1	49	29*	-10	-6	2	0
COc1ccc2nc3c(cc2c1)c(NC(=O)c1cccs1)nn3CC(C)C	-3	-1	-46	3	-2	45*
S=C(Nc1ccc(N2CCOCC2)cc1)Nc1ccc2nc(-c3ccco3)c(-c3ccco3)nc2c1	12	44*	18	-9	13	-8
COCCNC(=S)N(C)[C@H]1C[C@H]2c3[nH]c4c(-c5ccccc5)cccc4c3CCN2C[C@H]1[C@H](C)O	nt	nt	nt	0	nt	nt
Cn1c(-c2sc3cc(C(F)(F)F)cnc3c2-c2ccccn2)n[nH]c1=S	-19	3	-5	14	0	25*
CCCCNC(=O)c1onc(CSc2ccc(Cl)cc2)c1C(=O)NCCCC	6	nt	nt	-13	1	15
Cc1ccc(OCc2nnc(SCC(=O)c3ccccc3)n2-c2ccccc2)cc1	-7	2	-4	-56	-2	-1
CC(C)[C@H](NC(=O)c1ccccc1)C(=O)N1CCC[C@H]1C(=O)NCCc1ccccc1Cl	nt	nt	nt	1	nt	nt
Cc1c(OC(C)C(=O)NCc2ccccn2)ccc2c3c(c(=O)oc12)CCC3 (stereo not drawn)	-3	1	-6	0	6	23*
CCCCC(CC)CN=C(N)NC(N)=NCCCCCCN=C(N)NC(N)=NCC(CC)CCCC (stereo not drawn)	-8	nt	nt	nt	15*	-8
CC[n+]1c(/C=C/N(C)c2ccccc2)n(-c2ccccc2)c2ccc(-c3nc4ccccc4s3)cc21	-13	1	-96	nt	20*	-39
CCN(CC)c1ccc(NC(=O)CSc2nnc(SCc3ccc(Cl)cc3)s2)cc1	nt	nt	nt	13	nt	nt
CCOc1cccc2cc(C(=O)NCc3ccc(OC)cc3)c(=N)oc12	5	1	0	4	3	2

Screens from PubChem BioAssay.
